ChEMBL document CHEMBL3779799, “Antifibrotic and anticancer action of 5-ene amino/iminothiazolidinones” (Eur J Med Chem, 2016)
pIC50: −log10 of the molar value. The source made the active and inactive calls. The rule behind the calls is not given here.

Tests used:
HFL1 [1] = experiment: Antifibrotic activity in HFL1 cells assessed as inhibition of cell viability at >1 uM after 48 hrs by sulforhodamine B assay relative to control; format: functional; settings: Homo sapiens, HFL1, 48 h
In short: (§1)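 HFL-1 human fetal lung fibroblasts (DMEM, 10% FCS, passages 14–18) seeded at 8000 cells/well, attached overnight, then exposed to a range of concentrations for 48 h in triplicate. Cells were fixed with TCA and stained with 0.4% SRB, bound dye was solubilized in Tris, and OD was read at 570 nm relative to control.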

HFL1 [2] = experiment: Antifibrotic activity in HFL1 cells assessed as inhibition of cell viability after 48 hrs by sulforhodamine B assay; format: functional, cell-based; settings: Homo sapiens, HFL1, 48 h; in short: as §1
[3] = Cytotoxicity against human SF268 cells assessed as cell growth at 10^-4 M after 48 hrs by sulforhodamine B assay relative to control; format: functional; settings: SF-268, 48 h, read-out: Activity
In short: (§2)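 Cells were inoculated and preincubated 24–48 h, then exposed to a single dose of 10^-4 M for 48 h. SRB protein staining was the endpoint, and growth percent was calculated versus untreated controls.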

MCF7 [4] = experiment: Cytotoxicity against human MCF7 cells assessed as cell growth at 10^-4 M after 48 hrs by sulforhodamine B assay relative to control; format: functional; settings: MCF7, 48 h, read-out: Activity; in short: as §2
NCI-H460 = experiment: Cytotoxicity against human NCI-H460 cells assessed as cell growth at 10^-4 M after 48 hrs by sulforhodamine B assay relative to control; format: functional; settings: NCI-H460, 48 h, read-out: Activity; in short: as §2
[5] = Growth inhibition of human HOP62 cells after 48 hrs by sulforhodamine B assay; format: functional; settings: HOP-62, 48 h
In short: (§3)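 NCI ~60-cell-line panel with five 10-fold dilutions (10^-4 to 10^-8 M) and 48 h continuous exposure, using an SRB endpoint. Percentage growth was derived from time-zero, control and treated absorbances. […] Values are expressed as > or < when outside the tested range.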

U-251 = experiment: Growth inhibition of human U251 cells after 48 hrs by sulforhodamine B assay; format: functional; settings: U-251, 48 h; in short: as §3
[6] = Growth inhibition of human NCI60 cells after 48 hrs by sulforhodamine B assay; format: functional; settings: NCI60, 48 h; for CC50: read-out: pLC50 (the source's name) (converted); for TGI: read-out: pTGI (converted)
In short: (§4)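 NCI ~60-cell-line panel with five 10-fold dilutions (10^-4 to 10^-8 M) and 48 h continuous exposure, using an SRB endpoint. Percentage growth was derived from time-zero, control and treated absorbances. Values are expressed as > or < when outside the tested range.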

[7] = Growth inhibition of human HOP92 cells after 48 hrs by sulforhodamine B assay; format: functional; settings: HOP-92, 48 h; in short: as §3
MDA-MB-231 = experiment: Growth inhibition of human MDA-MB-231 cells after 48 hrs by sulforhodamine B assay; format: functional; settings: MDA-MB-231, 48 h; in short: as §3
[8] = Growth inhibition of human HCT116 cells after 48 hrs by sulforhodamine B assay; format: functional; settings: HCT-116, 48 h; for CC50: read-out: LC50 (the source's name); in short: as §4
[9] = Antioxidant activity assessed as inhibition of superoxide anion generation measured for 3 mins by nitro blue tetrazolium assay; format: physicochemical; settings: for Emax: 0.05 h
In short: (§5)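 Cell-free superoxide generated by xanthine (1 mM) and xanthine oxidase (0.11 U/mL), with NBT (50 µM) as detector. Compounds in DMSO were tested up to 10 µM, with DMSO held at 0.1%. NBT reduction rate (dA560/dt) was read spectrophotometrically over 3 min from the linear part.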

NCI-H522 = experiment: Cytotoxicity against human NCI-H522 cells assessed as cell growth at 10^-5 M after 48 hrs by sulforhodamine B assay relative to control; format: functional; settings: NCI-H522, 48 h, read-out: Activity
In short: (§6)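 NCI ~60 human tumor cell line one-dose screen covering nine cancer types. Cells were preincubated 24–48 h, then exposed to compound at 10^-5 M for 48 h. SRB protein staining was the endpoint, and growth percent was calculated versus untreated control cells.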

[10] = Cytotoxicity against human RPMI8226 cells assessed as cell growth at 10^-5 M after 48 hrs by sulforhodamine B assay relative to control; format: functional; settings: RPMI-8226, 48 h, read-out: Activity; in short: as §6
HFL1 [11] = experiment: Antifibrotic activity in HFL1 cells assessed as reduction in cell proliferation after 150 hrs by xCelligence analysis; settings: Homo sapiens
[12] = Cytotoxicity against human UO31 cells assessed as cell growth at 10^-5 M after 48 hrs by sulforhodamine B assay relative to control; format: functional; settings: UO-31, 48 h, read-out: Activity; in short: as §6
[13] = Antioxidant activity assessed as inhibition of superoxide anion generation upto 10 uM measured for 3 mins by nitro blue tetrazolium assay; format: physicochemical; settings: 0.05 h; in short: as §5
[14] = Cytotoxicity against human NCI60 cells assessed as cell growth at 10^-5 M after 48 hrs by sulforhodamine B assay relative to control; format: functional; settings: NCI60, 48 h, read-out: Activity; in short: as §6
HFL1 [15] = experiment: Antifibrotic activity in HFL1 cells assessed as reduction in maximum rate of cell proliferation after 150 hrs by xCelligence analysis; format: functional, cell-based; settings: Homo sapiens
In short: (§7)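 HFL-1 cells were seeded at 20,000/well and monitored by real-time impedance (xCelligence). Compound or DMSO vehicle was added at ~30 h, once attachment was maximal, and cells were followed for another 150 h. P150 was taken as the signal difference between 30 h and 180 h; Pdot was the maximum slope of the curve.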

[16] = Cytotoxicity against human SNB75 cells assessed as cell growth at 10^-5 M after 48 hrs by sulforhodamine B assay relative to control; format: functional; settings: SNB-75, 48 h, read-out: Activity; in short: as §6
HFL1 [17] = experiment: Antifibrotic activity in HFL1 cells assessed as reduction in cell proliferation at 0.1 to 1 uM after 150 hrs by xCelligence analysis; format: functional, cell-based; settings: Homo sapiens; in short: as §7
MDA-MB-435 = experiment: Growth inhibition of human MDA-MB-435 cells after 48 hrs by sulforhodamine B assay; format: functional; settings: MDA-MB-435, 48 h; in short: as §3
[18] = Growth inhibition of human OVCAR3 cells after 48 hrs by sulforhodamine B assay; format: functional; settings: OVCAR-3, 48 h; in short: as §3
SR = experiment: Growth inhibition of human SR cells after 48 hrs by sulforhodamine B assay; format: functional
In short: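 NCI 60-cell-line panel, five-dose screen: cells inoculated and preincubated 24-48 h, then exposed continuously for 48 h to five 10-fold dilutions from 10^-4 to 10^-8 M. Protein measured by SRB staining at time zero, in untreated control and in treated wells.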

MCF7 [19] = experiment: Growth inhibition of human MCF7 cells after 48 hrs by sulforhodamine B assay; format: functional; settings: MCF7, 48 h; in short: as §3
KM12 = experiment: Growth inhibition of human KM12 cells after 48 hrs by sulforhodamine B assay; format: functional; settings: KM12, 48 h; in short: as §3
[20] = Growth inhibition of human RPMI8226 cells after 48 hrs by sulforhodamine B assay; format: functional; settings: RPMI-8226, 48 h; in short: as §3
[21] = Growth inhibition of human SW620 cells after 48 hrs by sulforhodamine B assay; format: functional; settings: SW-620, 48 h; in short: as §3
[22] = read-out: LC50 (the source's name)

`COc1ccccc1NC(=O)CSc1nnc(NC2=NC(=O)/C(=C/c3ccc(Cl)cc3)S2)s1` gave an Emax (HFL1 [1]) of 17.4% and a pIC50 (HFL1 [2]) of 7.40.

`O=C1N=C(Nc2ccc(O)cc2)S/C1=C1\C(=O)Nc2ccccc21` gave a growth at 100 µM [3] of 118%, a growth at 100 µM (MCF7 [4]) of 108% and a growth at 100 µM (NCI-H460) of 96%.

Work on `NS(=O)(=O)c1ccc(NC2=NC(=O)C(CC(=O)Nc3ccc(Br)cc3)S2)cc1` (racemic) yielded a GI50 [5] of 15.6 µM, a TGI [5] of 31.7 µM and a CC50 [5, 22] of 64.3 µM. The GI50 (U-251) was 20.7 µM, the LC50 (concentration killing 50% of cells) (U-251) was 94.3 µM and the TGI (U-251) was 44.2 µM. The growth at 100 µM [3] was 45%, the GI50 [6] was 58.9 µM and the CC50 [6] was 97.7 µM. It also gave a TGI [6] of 89.1 µM, a GI50 [7] of 24.3 µM and a TGI [7] of 58.3 µM. The CC50 [7, 22] was > 100 µM, the growth at 100 µM (MCF7 [4]) was 24% and the GI50 (MDA-MB-231) was 18.5 µM. The TGI (MDA-MB-231) was 38.2 µM, the CC50 (MDA-MB-231; [22]) was 78.6 µM and the growth at 100 µM (NCI-H460) was 88%. The GI50 [8] was 21.8 µM, the TGI [8] was 43.5 µM and the CC50 [8] was 86.7 µM.

`O=C1N=C(Nc2ccc(O)cc2)S/C1=C\C=C/c1ccccc1` showed a growth at 100 µM [3] of 103%, a growth at 100 µM (MCF7 [4]) of 124% and a growth at 100 µM (NCI-H460) of 140%.

`O=C1N=C(Nc2nccs2)S/C1=C1\C(=O)Nc2ccc(Br)cc21` gave a pIC50 [9] of 6.42, an Emax [9] of 67.4% and a GI50 [6] of 95.5 µM. The CC50 [6] was 100 µM and the TGI [6] was 100 µM.

`Cc1ccc(=O)n(-c2ccccc2)c1` [PIRFENIDONE] showed an Emax (HFL1 [1]) of 78.5%, a growth at 10 µM (NCI-H522) of 79.8% and a growth at 10 µM [10] of 76%. The Activity (HFL1 [11]) was “Dose-dependent effect”, the growth at 10 µM [12] was 76.9% and the “inhibition (INH)” value [13] was “Not Active”. For the same compound, the growth at 10 µM [14] was 96.3% and the pIC50 (HFL1 [2]) was 6.15.

For `CN(C1=NC(=O)/C(=C/C(Cl)=C/c2ccc([N+](=O)[O-])cc2)S1)c1ccc(O)cc1`, the pIC50 [9] was 6.02 and the Emax [9] was 47.4%.

`CC(=C/c1ccccc1)/C=C1\SC(N(C)c2ccc(O)cc2)=NC1=O` gave an Emax (HFL1 [1]) of 34%, a pIC50 [9] of 5.47 and an Emax [9] of 55%. The Activity (HFL1 [11]) was “Dose-dependent effect”, the Activity (HFL1 [15]) was “Dose-dependent effect” and the pIC50 (HFL1 [2]) was 8.00.

Compound `CC1S/C(=N/N=C/c2cccnc2)NC1=O` (racemic) has an Emax (HFL1 [1]) of 84.6%, a pIC50 [9] of 5.71 and an Emax [9] of 35.8%. It also gave a pIC50 (HFL1 [2]) of 6.08.

For `COc1ccc(-c2nnc(/N=C3\NC(=O)CS3)o2)cc1`, the growth at 10 µM [16] was 71.9%, the Emax (HFL1 [1]) was 84.6% and the Activity (HFL1 [17]) was “Active”. It also gave a pIC50 [9] of 6.54, an Emax [9] of 81.8% and a growth at 10 µM [14] of 102%. The pIC50 (HFL1 [2]) was 6.33.

In the case of `C=CCN1C(=O)/C(=C2/C(=O)Nc3ccccc32)S/C1=N\c1nccs1`, the Emax (HFL1 [1]) was 65.9%, the Activity (HFL1 [17]) was “Active” and the pIC50 [9] was 5.88. It also gave an Emax [9] of 86.5%, a growth at 100 µM [3] of 82% and a growth at 100 µM (MCF7 [4]) of 76%. It also gave a pIC50 (HFL1 [2]) of 7.05 and a growth at 100 µM (NCI-H460) of 49%.

With `O=C1N=C(Nc2ccc(O)cc2)S/C1=C\c1ccccc1` the Emax (HFL1 [1]) was 23.8%, the GI50 (U-251) was 0.68 µM and the LC50 (concentration killing 50% of cells) (U-251) was > 100 µM. For the same compound, the TGI (U-251) was > 100 µM, the GI50 (MDA-MB-435) was 0.21 µM and the TGI (MDA-MB-435) was 0.92 µM. The CC50 (MDA-MB-435; [22]) was > 100 µM, the GI50 [18] was 0.71 µM and the TGI [18] was > 100 µM. For the same compound, the CC50 [18, 22] was > 100 µM, the GI50 (SR) was 0.09 µM and the CC50 (SR; [22]) was > 100 µM. For the same compound, the GI50 (MCF7 [19]) was 0.25 µM, the TGI (MCF7 [19]) was > 100 µM and the CC50 (MCF7 [19]; [22]) was > 100 µM. It also gave a GI50 [6] of 12.9 µM, a CC50 [6] of 100 µM and a TGI [6] of 89.1 µM. The GI50 (KM12) was 0.87 µM, the TGI (KM12) was > 100 µM and the CC50 (KM12; [22]) was > 100 µM. The GI50 [20] was 0.6 µM, the TGI [20] was > 100 µM and the CC50 [20, 22] was > 100 µM. For the same compound, the GI50 [21] was 0.47 µM, the TGI [21] was > 100 µM and the CC50 [21, 22] was > 100 µM. For the same compound, the pIC50 (HFL1 [2]) was 7.05, the GI50 [8] was 0.32 µM and the TGI [8] was > 100 µM. The CC50 [8] was > 100 µM.

`O=C1CS/C(=N/N=C/c2cccnc2)N1` gave an Emax (HFL1 [1]) of 92.1% and a pIC50 (HFL1 [2]) of 6.09.
